Source: ChEMBL document CHEMBL1944562, “Design, synthesis of some new (2-aminothiazol-4-yl)methylester derivatives as possible antimicrobial and antitubercular agents” (2012)
Values after ≈ are worked out from the molar mass of the structure shown.

Key:
Assay type in all cases: functional
[1] = tested on: Mycolicibacterium smegmatis; assay: Antitubercular activity against Mycobacterium smegmatis ATCC 19420 after 7 days by resazurin assay; settings: ATCC 19420, 168 h
Summary of the method: (§1)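 Middlebrook 7H9 broth with 10% OADC, culture adjusted to McFarland 2. 50 µL culture added to 150 µL fresh medium. Stocks at 2 mg/mL in DMF, tested first at 1, 10 and 100 µg/mL, then at 0.3125-5 µg/mL. DMF controls. After 7 days at 37 °C, 0.01% resazurin added. Blue-to-pink change read for MIC.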

Aspergillus fumigatus [2] = assay: Antifungal activity against Aspergillus fumigatus NCIM N0.902 at MIC after 3 to 4 days
Summary of the method: (§2)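 Fungal suspension made by transferring a loopful of culture to 3 mL saline and seeding agar plates, 20 mL agar per dish, dried 1 h at 37 °C. Punched wells loaded with test compound in DMSO at its MIC. DMSO-only control. Triplicate plates held 3-4 days at 37 °C. Inhibition zone diameter measured.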

Aspergillus flavus [3] = assay: Antifungal activity against Aspergillus flavus NCIM N0.524 after 3 to 4 days by serial plate dilution method
Aspergillus flavus [4] = assay: Antifungal activity against Aspergillus flavus NCIM N0.524 at MIC after 3 to 4 days; summary of the method: as §2
[5] = tested on: Trichophyton mentagrophytes; assay: Antifungal activity against Trichophyton mentagrophytes at MIC after 3 to 4 days; summary of the method: as §2
Klebsiella pneumoniae [6] = assay: Antibacterial activity against Klebsiella pneumoniae after 16 to 18 hrs by […]
Escherichia coli [7] = assay: Antibacterial activity against Escherichia coli ATCC 25922 at MIC after 3 to 4 days
Summary of the method: (§3)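 Agar well diffusion on seeded agar plates, 20 mL agar per dish, dried 1 h at 37 °C. Wells punched and loaded with test compound in DMSO at its MIC. DMSO-only control. Plates run in triplicate and kept 3-4 days at 37 °C. Inhibition zone diameter measured.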

[8] = tested on: Mycobacterium tuberculosis; assay: Antitubercular activity against Mycobacterium tuberculosis H37Rv after 7 days by resazurin assay; settings: 168 h
Summary of the method: (§4)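 M. tuberculosis H37Rv ATCC 27294 grown in Middlebrook 7H9 broth with 10% OADC and adjusted to McFarland 2. Culture was diluted 1:4 into fresh medium. Compounds came from 2 mg/mL DMF stocks, screened first at 1, 10 and 100, then at 0.3125–5. DMF-only controls were included. After 7 days at 37 °C, 0.01% resazurin was added; a blue-to-pink change marked growth, and the MIC was read.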

Candida albicans [9] = assay: Antifungal activity against Candida albicans at MIC after 3 to 4 days; summary of the method: as §2
Pseudomonas aeruginosa [10] = assay: Antibacterial activity against Pseudomonas aeruginosa ATCC 27853 after 16 to 18 hrs by […]
[11] = tested on: Mycobacterium tuberculosis; assay: Antitubercular activity against Mycobacterium tuberculosis H37Rv assessed as growth inhibition after 7 days by resazurin assay; summary of the method: as §4
Escherichia coli [12] = assay: Antibacterial activity against Escherichia coli ATCC 25922 after 16 to 18 hrs by […]
Talaromyces marneffei [13] = assay: Antifungal activity against Penicillium marneffei at MIC after 3 to 4 days; summary of the method: as §2
[14] = tested on: Trichophyton mentagrophytes; assay: Antifungal activity against Trichophyton mentagrophytes after 3 to 4 days by serial plate dilution method
Talaromyces marneffei [15] = assay: Antifungal activity against Penicillium marneffei after 3 to 4 days by serial plate dilution method
Candida albicans [16] = assay: Antifungal activity against Candida albicans after 3 to 4 days by serial plate dilution method
Bacillus subtilis [17] = assay: Antibacterial activity against Bacillus subtilis at MIC after 3 to 4 days; summary of the method: as §3
Aspergillus fumigatus [18] = assay: Antifungal activity against Aspergillus fumigatus NCIM N0.902 after 3 to 4 days by serial plate dilution method
Pseudomonas aeruginosa [19] = assay: Antibacterial activity against Pseudomonas aeruginosa ATCC 27853 at MIC after 3 to 4 days; summary of the method: as §3
Staphylococcus aureus [20] = assay: Antibacterial activity against Staphylococcus aureus ATCC 25923 at […] after 3 to 4 days; summary of the method: as §3
Bacillus subtilis [21] = assay: Antibacterial activity against Bacillus subtilis after 16 to 18 hrs by […]
[22] = tested on: Mycolicibacterium fortuitum; assay: Antitubercular activity against Mycobacterium fortuitum ATCC 19542 after 7 days by resazurin assay; settings: ATCC 19542, 168 h; summary of the method: as §1
Staphylococcus aureus [23] = assay: Antibacterial activity against Staphylococcus aureus ATCC 25923 after 16 to 18 hrs by serial plate dilution method
Klebsiella pneumoniae [24] = assay: Antibacterial activity against Klebsiella pneumoniae at MIC after 3 to 4 days; summary of the method: as §3

| SMILES | MIC [1] [µg/mL] | diameter of the inhibition zone (DIZ) (Aspergillus fumigatus [2]) [mm] | MIC (Aspergillus flavus [3]) [µg/mL] | diameter of the inhibition zone (DIZ) (Aspergillus flavus [4]) [mm] | diameter of the inhibition zone (DIZ) [5] [mm] | MIC (Klebsiella pneumoniae [6]) [µg/mL] | diameter of the inhibition zone (DIZ) (Escherichia coli [7]) [mm] | MIC [8] [µg/mL] | diameter of the inhibition zone (DIZ) (Candida albicans [9]) [mm] | MIC (Pseudomonas aeruginosa [10]) [µg/mL] | growth inhibition (GI) [11] [%] | MIC (Escherichia coli [12]) [µg/mL] | diameter of the inhibition zone (DIZ) (Talaromyces marneffei [13]) [mm] | MIC [14] [µg/mL] | MIC (Talaromyces marneffei [15]) [µg/mL] | MIC (Candida albicans [16]) [µg/mL] | diameter of the inhibition zone (DIZ) (Bacillus subtilis [17]) [mm] | MIC (Aspergillus fumigatus [18]) [µg/mL] | diameter of the inhibition zone (DIZ) (Pseudomonas aeruginosa [19]) [mm] | MIC [22] [µg/mL] | also measured |
| --- | --- | --- | --- | --- | --- | --- | --- | --- | --- | --- | --- | --- | --- | --- | --- | --- | --- | --- | --- | --- | --- |
| Nc1nc(COC(=O)c2cccs2)cs1 | 10 (≈ 41.6 µM) | 16 | 25 (≈ 104 µM) | <10 | 16 | 25 (≈ 104 µM) | 16 | 10 (≈ 41.6 µM) | 11 | 6.25 (≈ 26 µM) | <90 | 6.25 (≈ 26 µM) | <10 | 6.25 (≈ 26 µM) | 25 (≈ 104 µM) | 12.5 (≈ 52 µM) | <10 | 6.25 (≈ 26 µM) | 16 | 10 (≈ 41.6 µM) | diameter of the inhibition zone (DIZ) (Staphylococcus aureus [20]): 11 mm; MIC (Bacillus subtilis [21]): 25 µg/mL (≈ 104 µM); MIC (Staphylococcus aureus [23]): 12.5 µg/mL (≈ 52 µM); diameter of the inhibition zone (DIZ) (Klebsiella pneumoniae [24]): <10 mm |
| N#Cc1ccccc1C(=O)OCc1csc(N)n1 | > 100 | 11 | 12.5 (≈ 48.2 µM) | 11 | <10 | 12.5 (≈ 48.2 µM) | 16 | 5 (≈ 19.3 µM) | 16 | 6.25 (≈ 24.1 µM) | <90 | 6.25 (≈ 24.1 µM) | <10 | 25 (≈ 96.4 µM) | 25 (≈ 96.4 µM) | 6.25 (≈ 24.1 µM) | <10 | 12.5 (≈ 48.2 µM) | 16 | > 100 | diameter of the inhibition zone (DIZ) (Staphylococcus aureus [20]): 11 mm; MIC (Bacillus subtilis [21]): 25 µg/mL (≈ 96.4 µM); MIC (Staphylococcus aureus [23]): 12.5 µg/mL (≈ 48.2 µM); diameter of the inhibition zone (DIZ) (Klebsiella pneumoniae [24]): 11 mm |
| NNC(=O)c1ccncc1 [ISONIAZID] | 50 (≈ 365 µM) | – | – | – | – | – | – | 0.7 (≈ 5.1 µM) | – | – | 95 | – | – | – | – | – | – | – | – | 12.5 (≈ 91.1 µM) | – |
| Nc1nc(COC(=O)c2ccccc2[N+](=O)[O-])cs1 | 10 (≈ 35.8 µM) | <10 | 25 (≈ 89.5 µM) | <10 | <10 | 6.25 (≈ 22.4 µM) | 11 | 0.625 (≈ 2.24 µM) | <10 | 25 (≈ 89.5 µM) | 95 | 12.5 (≈ 44.8 µM) | 11 | 25 (≈ 89.5 µM) | 12.5 (≈ 44.8 µM) | 25 (≈ 89.5 µM) | 11 | 25 (≈ 89.5 µM) | <10 | 10 (≈ 35.8 µM) | diameter of the inhibition zone (DIZ) (Staphylococcus aureus [20]): 11 mm; MIC (Bacillus subtilis [21]): 12.5 µg/mL (≈ 44.8 µM); MIC (Staphylococcus aureus [23]): 12.5 µg/mL (≈ 44.8 µM); diameter of the inhibition zone (DIZ) (Klebsiella pneumoniae [24]): 16 mm |
| Nc1nc(COC(=O)Cc2cccc(C(F)(F)F)c2)cs1 | 10 (≈ 31.6 µM) | 11 | 12.5 (≈ 39.5 µM) | 11 | 11 | 12.5 (≈ 39.5 µM) | 16 | 0.625 (≈ 1.98 µM) | <10 | 6.25 (≈ 19.8 µM) | 95 | 6.25 (≈ 19.8 µM) | <10 | 12.5 (≈ 39.5 µM) | 25 (≈ 79 µM) | 25 (≈ 79 µM) | 16 | 12.5 (≈ 39.5 µM) | 16 | 10 (≈ 31.6 µM) | diameter of the inhibition zone (DIZ) (Staphylococcus aureus [20]): 16 mm; MIC (Bacillus subtilis [21]): 6.25 µg/mL (≈ 19.8 µM); MIC (Staphylococcus aureus [23]): 6.25 µg/mL (≈ 19.8 µM); diameter of the inhibition zone (DIZ) (Klebsiella pneumoniae [24]): 11 mm |
| N#Cc1ccc(C(=O)OCc2csc(N)n2)cn1 | > 100 | 16 | 25 (≈ 96.1 µM) | <10 | 16 | 6.25 (≈ 24 µM) | 16 | > 100 | <10 | 6.25 (≈ 24 µM) | 0 | 6.25 (≈ 24 µM) | <10 | 6.25 (≈ 24 µM) | 25 (≈ 96.1 µM) | 25 (≈ 96.1 µM) | 16 | 6.25 (≈ 24 µM) | 16 | > 100 | diameter of the inhibition zone (DIZ) (Staphylococcus aureus [20]): 16 mm; MIC (Bacillus subtilis [21]): 6.25 µg/mL (≈ 24 µM); MIC (Staphylococcus aureus [23]): 6.25 µg/mL (≈ 24 µM); diameter of the inhibition zone (DIZ) (Klebsiella pneumoniae [24]): 16 mm |
